Data from ChEMBL document CHEMBL4732105, “First orally bioavailable prodrug of proteolysis targeting chimera (PROTAC) degrades cyclin-dependent kinases 2/4/6 in vivo” (Eur J Med Chem, 2021).
The source made the active and inactive calls. No cut-off for these calls is given here.

What was measured:
[1] = system: A-375; assay: Induction of apoptosis in human A-375 cells assessed as early apoptotic cells at 500 nM incubated for 48 hrs by Annexin V-FITC/PI staining based flow cytometry (reference value: 2.82%); type: functional
[2] = system: A-375; assay: Induction of apoptosis in human A-375 cells assessed as late apoptotic cells at 1000 nM incubated for 48 hrs by Annexin V-FITC/PI staining based flow cytometry (reference value: 3.28%); type: functional
[3] = system: B16-F10; assay: Induction of apoptosis in mouse B16F10 cells assessed as viable cells at 500 nM incubated for 48 hrs by Annexin V-FITC/PI staining based flow cytometry (reference value: 95.9%); type: functional; conditions: read-out: Activity
[4] = system: A-375; assay: Induction of apoptosis in human A-375 cells incubated for 48 hrs by Annexin V-FITC/PI staining based flow cytometry; type: functional, cell-based; conditions: dose nM <=1000, time 48.0 hrs
[5] = system: A-375; assay: Induction of cell cycle arrest in human A-375 cells assessed as accumulation at G2 phase at 1000 uM incubated for 48 hrs by propidium iodide staining based flow cytometry (reference value: 12.42%); type: functional
Summary of the method: (§1)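 Tumor cells incubated 48 h in complete medium with compound or DMSO at various concentrations, stained with propidium iodide, and DNA content read by flow cytometry. G0/G1, S and G2/M fractions reported; mean ± SD, n = 3, Student's t-test.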

[6] = system: B16-F10; assay: Induction of cell cycle arrest in mouse B16-F10 cells assessed as accumulation at G2 phase at 25 uM incubated for 48 hrs by propidium iodide staining based flow cytometry (reference value: 18.22%); type: functional
[7] = system: A-375; assay: Induction of cell cycle arrest in human A-375 cells assessed as accumulation at G1 phase at 1000 uM incubated for 48 hrs by propidium iodide staining based flow cytometry (reference value: 58.26%); type: functional; summary of the method: as §1
[8] = biological target: Protein cereblon/Cyclin-dependent kinase 6 (Mus musculus) (UniProt Q8C7D2+Q64261); assay: Protac activity at CRBN/CDK6 in mouse B16F10 cells assessed as induction of CDK6 protein degradation at 500 nM by Western blot analysis; type: cell-based; conditions: B16-F10, time hrs <=12, TDE = time-dependent effect
Protein cereblon/Cyclin-dependent kinase 6 (Mus musculus), sequence (Q64261 whole entry, looked up): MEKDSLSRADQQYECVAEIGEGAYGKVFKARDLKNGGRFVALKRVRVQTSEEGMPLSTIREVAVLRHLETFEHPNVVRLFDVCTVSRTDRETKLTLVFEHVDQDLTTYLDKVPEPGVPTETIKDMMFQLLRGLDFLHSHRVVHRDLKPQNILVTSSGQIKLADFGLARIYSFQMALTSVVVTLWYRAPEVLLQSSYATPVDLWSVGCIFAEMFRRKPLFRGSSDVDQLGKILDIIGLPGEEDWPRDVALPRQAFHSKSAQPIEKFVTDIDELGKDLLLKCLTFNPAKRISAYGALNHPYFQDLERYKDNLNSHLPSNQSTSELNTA
Protein cereblon/Cyclin-dependent kinase 6 (Mus musculus), sequence (Q8C7D2 whole entry, looked up): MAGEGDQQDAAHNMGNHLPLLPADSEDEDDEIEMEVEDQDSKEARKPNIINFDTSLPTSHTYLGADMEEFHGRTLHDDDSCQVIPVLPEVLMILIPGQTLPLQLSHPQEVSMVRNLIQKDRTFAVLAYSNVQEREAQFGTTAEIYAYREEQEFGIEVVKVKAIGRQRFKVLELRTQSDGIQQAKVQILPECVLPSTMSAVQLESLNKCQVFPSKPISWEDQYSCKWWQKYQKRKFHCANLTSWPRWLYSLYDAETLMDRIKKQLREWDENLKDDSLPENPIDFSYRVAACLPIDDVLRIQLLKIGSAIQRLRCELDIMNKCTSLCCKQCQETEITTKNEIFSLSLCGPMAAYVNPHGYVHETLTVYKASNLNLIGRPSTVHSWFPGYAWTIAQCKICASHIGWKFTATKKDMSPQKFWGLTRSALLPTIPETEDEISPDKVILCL
Summary of the method: (§2)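 B16F10 and A375 cells treated with DMSO or serial dilutions of compound for 12 h (concentration series), or for the indicated times (time course). CDK2, CDK4 and CDK6 protein levels determined by western blot.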

[9] = Cmax in Sprague-Dawley rat at 10 mg/kg, iv; type: ADME, organism-based; design: route intravenous, dose 10 mg/kg; conditions: in vivo
[10] = biological target: T1, Protein cereblon/Cyclin-dependent kinase 2 (Homo sapiens) (UniProt P24941+Q96SW2); assay: Protac activity at CRBN/CDK2 in human A-375 cells assessed as induction of CDK2 protein degradation at 1000 nM by Western blot analysis; type: cell-based; conditions: time hrs <=12, TDE = time-dependent effect; summary of the method: as §2
[11] = system: A-375; assay: Induction of cell cycle arrest in human A-375 cells assessed as accumulation at G2 phase at 500 uM incubated for 48 hrs by propidium iodide staining based flow cytometry (reference value: 12.42%); type: functional; summary of the method: as §1
[12] = biological target: T2, Protein cereblon/Cyclin-dependent kinase 4 (Mus musculus) (UniProt P30285+Q8C7D2); assay: Protac activity at CRBN/CDK4 in mouse B16F10 cells assessed as induction of CDK4 protein degradation at 100 nM for 6 hrsin presence of Pomalidomide by Western blot analysis; type: cell-based; conditions: B16-F10, time 6.0 hrs
T2 sequence (P30285 whole entry, looked up): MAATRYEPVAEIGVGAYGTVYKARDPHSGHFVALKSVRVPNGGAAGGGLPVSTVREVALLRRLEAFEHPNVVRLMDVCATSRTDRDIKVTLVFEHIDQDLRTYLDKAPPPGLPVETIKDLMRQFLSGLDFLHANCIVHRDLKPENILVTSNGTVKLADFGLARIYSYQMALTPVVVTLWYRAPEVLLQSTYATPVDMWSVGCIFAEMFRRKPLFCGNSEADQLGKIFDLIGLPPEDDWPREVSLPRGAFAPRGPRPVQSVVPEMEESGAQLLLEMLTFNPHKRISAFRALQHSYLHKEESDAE
T2 sequence (Q8C7D2 whole entry, looked up): as the sequence (Q8C7D2 whole entry, looked up) above
Summary of the method: (§3)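 B16F10 cells pre-treated 2 h with DMSO, pomalidomide (10 μM), MG132 (20 μM) or a parent CDK ligand, then exposed to 100 nM degrader for 6 h. CDK2/4/6 protein levels read by western blot.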

[13] = system: B16-F10; assay: Induction of apoptosis in mouse B16F10 cells assessed as increase in cleaved PARP level incubated for 48 hrs by Western blot analysis; type: functional, cell-based; conditions: dose nM <=1000, time 48.0 hrs
Summary of the method: (§4)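 A375 and B16F10 cells incubated with compound for 48 h. Cleaved caspase-3, cleaved PARP, total P53, Bcl-2 and Bax measured by western blot.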

[14] = system: A-375; assay: Induction of apoptosis in human A-375 cells assessed as viable cells at 500 nM incubated for 48 hrs by Annexin V-FITC/PI staining based flow cytometry (reference value: 93.3%); type: functional; conditions: read-out: Activity
[15] = system: A-375; assay: Induction of apoptosis in human A-375 cells assessed as early apoptotic cells at 250 nM incubated for 48 hrs by Annexin V-FITC/PI staining based flow cytometry (reference value: 2.82%); type: functional
[16] = system: B16-F10; assay: Induction of apoptosis in mouse B16F10 cells assessed as viable cells at 250 nM incubated for 48 hrs by Annexin V-FITC/PI staining based flow cytometry (reference value: 95.9%); type: functional; conditions: read-out: Activity
[17] = system: A-375; assay: Induction of cell cycle arrest in human A-375 cells assessed as accumulation at G2 phase at 250 uM incubated for 48 hrs by propidium iodide staining based flow cytometry (reference value: 12.42%); type: functional; summary of the method: as §1
[18] = biological target: T2, Protein cereblon/Cyclin-dependent kinase 4 (Mus musculus); assay: Protac activity at CRBN/CDK4 in mouse B16F10 cells assessed as induction of CDK4 protein degradation at 100 nM for 6 hrsin presence of Ribociclib by Western blot analysis; type: cell-based; conditions: B16-F10, time 6.0 hrs
[19] = system: B16-F10; assay: Induction of apoptosis in mouse B16F10 cells assessed as increase in cleaved caspase 3 level incubated for 48 hrs by Western blot analysis; type: functional, cell-based; conditions: dose nM <=1000, time 48.0 hrs; summary of the method: as §4
[20] = biological target: T3, Protein cereblon/Cyclin-dependent kinase 2 (Mus musculus) (UniProt P97377+Q8C7D2); assay: Protac activity at CRBN/CDK2 in mouse B16F10 cells assessed as induction of CDK2 protein degradation at 100 nM for 6 hrsin presence of Pomalidomide by Western blot analysis; type: cell-based; conditions: B16-F10, time 6.0 hrs; summary of the method: as §3
T3 sequence (Q8C7D2 whole entry, looked up, other chains not shown): as the sequence (Q8C7D2 whole entry, looked up) above

[21] = system: A-375; assay: Induction of apoptosis in human A-375 cells assessed as increase in cleaved caspase 3 level incubated for 48 hrs by Western blot analysis; type: functional, cell-based; conditions: dose nM <=2000, time 48.0 hrs; summary of the method: as §4
[22] = system: A-375; assay: Induction of cell cycle arrest in human A-375 cells assessed as accumulation at G0/G1 phase upto […] incubated for 48 hrs by propidium iodide staining based flow cytometry; type: functional; summary of the method: as §1
[23] = system: A-375; assay: Induction of apoptosis in human A-375 cells assessed as increase in cleaved PARP level incubated for 48 hrs by Western blot analysis; type: functional, cell-based; conditions: dose nM <=2000, time 48.0 hrs; summary of the method: as §4
[24] = biological target: Protein cereblon/Cyclin-dependent kinase 6 (Homo sapiens) (UniProt Q00534+Q96SW2); assay: Protac activity at CRBN/CDK6 in human A-375 cells assessed as induction of CDK6 protein degradation after 12 hrs by Western blot analysis; type: cell-based; conditions: dose 62.5-1000 nM; summary of the method: as §2
Protein cereblon/Cyclin-dependent kinase 6 (Homo sapiens), sequence (Q00534 whole entry, looked up): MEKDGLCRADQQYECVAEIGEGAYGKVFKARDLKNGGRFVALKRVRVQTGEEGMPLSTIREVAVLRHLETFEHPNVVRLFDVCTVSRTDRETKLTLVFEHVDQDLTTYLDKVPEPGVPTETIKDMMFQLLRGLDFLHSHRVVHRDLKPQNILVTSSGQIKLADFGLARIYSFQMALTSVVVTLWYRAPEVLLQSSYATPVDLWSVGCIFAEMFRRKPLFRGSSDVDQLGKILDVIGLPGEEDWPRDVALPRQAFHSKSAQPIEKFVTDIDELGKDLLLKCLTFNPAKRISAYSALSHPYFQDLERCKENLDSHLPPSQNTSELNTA
Protein cereblon/Cyclin-dependent kinase 6 (Homo sapiens), sequence (Q96SW2 whole entry, looked up): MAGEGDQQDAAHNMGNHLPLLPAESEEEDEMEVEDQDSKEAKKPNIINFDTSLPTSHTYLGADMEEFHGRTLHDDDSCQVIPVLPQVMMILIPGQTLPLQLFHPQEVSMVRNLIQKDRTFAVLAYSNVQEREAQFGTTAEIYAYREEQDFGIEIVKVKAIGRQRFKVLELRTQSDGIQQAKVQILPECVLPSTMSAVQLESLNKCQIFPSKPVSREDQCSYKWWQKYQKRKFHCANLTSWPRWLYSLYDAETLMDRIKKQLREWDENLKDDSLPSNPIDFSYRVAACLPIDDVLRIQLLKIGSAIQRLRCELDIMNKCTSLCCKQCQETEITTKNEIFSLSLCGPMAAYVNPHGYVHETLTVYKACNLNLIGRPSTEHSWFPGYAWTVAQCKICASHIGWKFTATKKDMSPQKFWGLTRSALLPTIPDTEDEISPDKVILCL

[25] = biological target: T3, Protein cereblon/Cyclin-dependent kinase 2 (Mus musculus); assay: Protac activity at CRBN/CDK2 in mouse B16F10 cells assessed as induction of CDK2 protein degradation at 500 nM by Western blot analysis; type: cell-based; conditions: B16-F10, time hrs <=12, TDE = time-dependent effect; summary of the method: as §2
[26] = biological target: T1, Protein cereblon/Cyclin-dependent kinase 2 (Homo sapiens); assay: Protac activity at CRBN/CDK2 in human A-375 cells assessed as induction of CDK2 protein degradation after 12 hrs by Western blot analysis; type: cell-based; conditions: dose 62.5-1000 nM; summary of the method: as §2
[27] = system: B16-F10; assay: Induction of apoptosis in mouse B16F10 cells assessed as necrotic cells at 250 nM incubated for 48 hrs by Annexin V-FITC/PI staining based flow cytometry (reference value: 0.21%); type: functional
[28] = system: A-375; assay: Induction of apoptosis in human A-375 cells assessed as decrease in Bcl-2 level upto 2000 nM incubated for 48 hrs by Western blot analysis; type: functional, cell-based; conditions: dose nM <=2000, time 48.0 hrs; summary of the method: as §4
[29] = system: B16-F10; assay: Induction of cell cycle arrest in mouse B16-F10 cells assessed as accumulation at G2 phase at 50 uM incubated for 48 hrs by propidium iodide staining based flow cytometry (reference value: 18.22%); type: functional

Activity [8]: Tde | Cmax [9]: 59.9 µg/mL | Activity [10]: Tde | Activity [12]: inactive | Activity [18]: inactive | Activity [20]: inactive | Activity [24]: Dose-dependent effect | Activity [25]: Tde | Activity [26]: Dose-dependent effect
SMILES: CN(C)C(=O)c1cc2cnc(Nc3ccc(C(=O)NCCCCCCNc4cccc5c4C(=O)N(C4CCC(=O)NC4=O)C5=O)cc3)nc2n1C1CCCC1 (centres undefined)
Activity [1]: 9.59% | Activity [2]: 14.8% | viability at 0.5 µM [3]: 4.73% | Activity [4]: Dose-dependent effect | Activity [5]: 16.68% | Activity [6]: 19.56% | Activity [7]: 74.09% | Activity [11]: 13.67% | Activity [13]: Dose-dependent effect | viability at 0.5 µM [14]: 85.2% | Activity [15]: 5.54% | viability at 0.25 µM [16]: 23.4% | Activity [17]: 9.57% | Activity [19]: Dose-dependent effect | Activity [21]: Dose-dependent effect | Activity [22]: Active | Activity [23]: Dose-dependent effect | Activity [27]: 0.14% | Activity [28]: Active | Activity [29]: 22.66%
